rRNA inh HTS = reduced GFP signal of wild-type E. coli, primary screen, bacterial rRNA inhibitor project, GFP/RFP fluorescence, OD600, single point; GFP signal change (wild-type ribosome), % (test concentration not listed); 1.6% of 350,000 active; E. coli WT GFP vs humanized-ribosome RFP mutants, 24 h; hits give low values; DMSO median 0, no signal -100;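 active = significant combined selectivity score with lowered wild-type GFP, culture density cut under 30%, mutant RFP and density less affected; inactive = any of these conditions unmet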
SKN-1 inh = suppressors of acrylamide-induced Pgst-4::GFP reporter in worms, primary screen, SKN-1 inhibitor project, whole organism, uHTS, GFP/RFP fluorescence ratio, strain VP596 | C. elegans VP596 Pgst-4::GFP/RFP ratio, 24 h | inhibition, % at 21.8 µM | 0.49% of 360,000 active | AID 624304, 2012;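 active = interference check ratio from 0.5 to 1.5 plus GFP to RFP signal ratio inhibition reaching or exceeding a fixed threshold, cut at about 30% in these data, passing the limit was not always enough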
DAGLB inhibitor = DAGLB lipase inhibitors, primary screen, biochemical, fluorescence, HTS; Diacylglycerol lipase-beta (Homo sapiens), Q8NCG7; HEK293T DAGLB membrane lysate, EnzChek fluorogenic substrate; inhibition, % at 5.17 µM; 0.059% of 340,000 active; AID 504411, 2011; in the data active = inhibition above about 34%;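 also: 0% = enzyme with vehicle and 100% = wells lacking enzyme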
Target sequence (Q8NCG7 whole entry, looked up): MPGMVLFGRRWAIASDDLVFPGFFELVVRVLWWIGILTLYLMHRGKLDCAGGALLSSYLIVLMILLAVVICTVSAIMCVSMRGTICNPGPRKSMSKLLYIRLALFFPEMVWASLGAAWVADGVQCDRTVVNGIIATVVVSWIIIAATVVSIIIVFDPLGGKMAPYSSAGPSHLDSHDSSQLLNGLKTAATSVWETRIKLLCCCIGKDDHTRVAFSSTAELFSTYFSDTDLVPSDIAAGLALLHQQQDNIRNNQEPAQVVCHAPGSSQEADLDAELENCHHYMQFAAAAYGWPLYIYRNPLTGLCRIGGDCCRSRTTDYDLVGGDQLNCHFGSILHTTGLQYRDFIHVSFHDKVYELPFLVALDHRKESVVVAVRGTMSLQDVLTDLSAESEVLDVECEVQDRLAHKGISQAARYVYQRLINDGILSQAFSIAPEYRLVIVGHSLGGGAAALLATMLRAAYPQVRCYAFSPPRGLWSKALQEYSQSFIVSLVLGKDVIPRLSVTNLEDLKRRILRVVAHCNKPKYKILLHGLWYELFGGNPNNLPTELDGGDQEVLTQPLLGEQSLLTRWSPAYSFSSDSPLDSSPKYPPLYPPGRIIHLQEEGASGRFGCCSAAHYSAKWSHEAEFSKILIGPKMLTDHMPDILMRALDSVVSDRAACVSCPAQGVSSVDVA
iPSC survival up = enhancers of single-cell hiPSC survival, primary screen, ATPlite luminescence | 100% = ROCK inhibitor wells, 0% = DMSO | survival enhancement, % at 20 µM | 0.044% of 360,000 active | AID 602274, 2012; in the data active = survival enhancement above about 18%;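 also: cells exposed to compounds for 16 hours before the ATP read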
MT1-MMP act inh = blockers of MT1-MMP proenzyme processing, primary screen, HT1080 RFP-PRO-GFP cells, GFP/RFP fluorescence. Matrix metalloproteinase-14 (Homo sapiens), P50281. GFP/RFP ratio fluorescence, overnight; percent of plate control window, DMSO zero. GFP/RFP ratio change, % at 20 µM. 0.061% of 360,000 active;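 active = GFP/RFP ratio change of at least 30% with cell ATP level not reduced by more than half and red fluorescence within 50% of control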
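Assay system: HT1080 RFP-PRO-GFP cells. Benchmarks: DMSO vehicle wells and RFP-L50D-GFP reporter cell wells. Times: overnight cell settling, then overnight compound exposure, 37 °C, 5% CO2. Compound: 20 µM single dose, 1% DMSO. Read-out basis: GFP/RFP fluorescence ratio.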
Cneo AK release = Cryptococcus neoformans cell lysis inducers, primary screen, AK release luminescence, single concentration. C. neoformans lysis, adenylate kinase release luminescence, 4 h; normalised: neutral wells 0, clomiphene wells 100. AID 651654, 2012. 0.2% of 360,000 active. lysis activity, % at 15 µM;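 active = mean lysis activity across replicates of at least 80%, whatever share of replicates individually reach that level; inactive = mean lysis activity below 80%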
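Assay system: log-phase C. neoformans yeast / Quantity: yeast cell density of 5 × 10^6 cells/mL / Medium: fresh YPD growth medium / Compound: single dose / Timing: static 4 h at 37 °C with compound, 1 h detection / Measured by: adenylate kinase release luminescence / Read-out: lysis from increased AK signal / Benchmarks: Clomiphene as positive lysis control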
The depositor's hits bear a star; x = not tested or not shown. Only some compounds are listed: those with a hit (about 1.8% of all), similar ones and a draw of the others.

SMILES	rRNA inh HTS	SKN-1 inh	DAGLB inhibitor	iPSC survival up	MT1-MMP act inh	Cneo AK release
CNC[C@H]1Oc2ccc(NC(=O)Cc3ccccc3)cc2C(=O)N([C@H](C)CO)C[C@@H]1C	4.9	x	x	x	x	-8.0
Brc1ccc(CNc2ccc3ncccc3c2)cc1	-29.0*	22.4	-3.1	-0.1	-3.2	-2.0
CS(=O)(=O)Nc1ccc2c3c(cccc13)CC2	x	-2.5	0.3	19.9*	-3.6	x
COc1ccc(C(=O)Nc2ccc(C)cc2C(=O)c2ccccc2)cc1	-18.6*	8.6	-14.8	-1.6	-5.6	x
C[C@@H]1CCCCO[C@H](CN(C)S(C)(=O)=O)[C@H](C)CN([C@@H](C)CO)C(=O)c2cc(NC(=O)c3ccncc3)ccc2O1	0.0	x	x	x	x	-2.8
COc1cc2ccccc2cc1C(=O)NC1CCC(C)CC1 (stereo not drawn)	-0.4	12.5	-10.2	-3.7	-0.3	-3.5
CCOC(=O)C(C)On1c(-c2ccc(Cl)cc2)nc2ccc([N+](=O)[O-])cc21 (stereo not drawn)	x	41.2*	0.9	9.0	-8.7	x
O=C(c1cccnc1)N1CC[C@@H]2[C@H](CO)Nc3ccc(-c4ccc(F)cc4)cc3[C@@H]21	-2.4	x	x	x	x	-1.9
CC(=O)N1CC2(C1)[C@H](c1ccc(-c3ccccc3C)cc1)[C@@H](CO)N2C(C)=O	0.2	x	x	x	x	x
COc1ccc(C(=O)NNC(=O)c2ccc3ccccc3c2O)cc1	-23.8*	12.0	3.5	0.8	1.4	0.4
O=C(CCCc1ccccc1)c1ccc2c(c1)OCCO2	-30.0*	5.9	-16.4	-6.4	-7.7	35.6
COCC#Cc1cnc2c(c1)C(=O)N([C@@H](C)CO)C[C@@H](C)[C@@H](CN(C)C)O2	2.1	x	x	x	x	-0.7
CCCc1ccc(OCc2ccc(C(=O)OC)o2)c(OC)c1	-19.2*	7.4	-4.3	-1.8	2.0	x
COc1cc(C2C(C#N)=C(N)Oc3cc4c(cc32)OCO4)cc(OC)c1OC (stereo not drawn)	5.1	-4.4	-0.2	-0.7	12.0	x
O=C(NNC(=O)c1ccccc1-n1cccc1)c1ccc(Cl)c(Cl)c1	x	13.6	-3.6	3.0	-2.0	-1.5
O=C(COc1ccccc1)Nc1ccc(-c2nnc(-c3ccco3)o2)cc1	x	18.7	-0.2	-1.4	5.6	3.6
O=C(NCc1nnc(SCc2ccccc2)n1-c1ccccc1)C12CC3CC(CC(C3)C1)C2	-30.6*	14.1	-2.7	6.5	-2.8	x
Cc1noc(C)c1NC(=O)N(C)C[C@@H]1Oc2ccc(NC(=O)CCN3CCOCC3)cc2C(=O)N([C@H](C)CO)C[C@@H]1C	3.3	x	x	x	x	-2.4
O=C1C=C(Nc2ccccc2)c2ccccc2C1=O	-35.8	8.5	4.4	-0.4	6.0	x
CCn1c(COc2ccccc2)nnc1SCC(=O)c1cccc([N+](=O)[O-])c1	-24.4*	12.1	0.7	-0.2	15.5	0.4
Cc1noc(C)c1NC(=O)Nc1ccc2c(c1)C(=O)N([C@@H](C)CO)C[C@@H](C)[C@@H](CN(C)S(C)(=O)=O)OCCCC[C@@H](C)O2	2.4	x	x	x	x	3.1
Brc1ccccc1/C=N/Nc1ccc2ccccc2n1	-41.5	2.6	-9.8	-2.3	1.9	x
O=C(/C=C/c1ccc(Br)cc1)c1ccc(NC2=NCCCS2)cc1	-13.4	83.4*	6.8	-4.2	-11.1	x
Cc1cccc(CN2C(=O)/C(=C\c3ccc(C(=O)NCCCN4CCN(C)CC4)cc3)Oc3ccccc32)c1	5.3	8.0	1.8	-0.4	-1.9	3.6
CCN(Cc1ccccc1)C(=O)C1CCN(c2ncnc3c2nc2n3CCCCC2)CC1	-25.3*	-10.0	-1.6	-0.3	-0.6	-0.8
C=CCn1cccc(C(=O)Nc2ccc(C)cc2)c1=O	-5.7	6.7	-6.5	-0.1	1.5	-4.2
COC(=O)C1=C(C)NC(C)=C(C(=O)OC)C1/C=C/c1ccccc1	-31.6*	14.1	-4.2	1.8	13.0	-1.7

Assay outcomes as filed in PubChem.
